UHRF1 MBD2 ctr: human UHRF1 methylated DNA binding inhibitors; Q96T88; UHRF1 binding to methylated oligo, TR-FRET; hit rate 0.75% among 370,000; inhibition, % at 4.4 µM; in the data active = inhibition above about 21%;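 note: UHRF1 SRA domain binding a hemimethylated CpG hairpin DNA probe; 0% = median of test compound wells and 100% = reference inhibitor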
CSN inh: inhibitors of human CSN-mediated cullin deneddylation | Q92905 | Purified CSN, SCF-Nedd8-OG deneddylation, fluorescence polarization | inhibition, % at 12.5 µM | hit rate 0.38% among 360,000 | AID 651999;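 active = pattern-corrected inhibition above about 35%, with an unprinted fluorescence ratio check between 0.5 and 1.5, limit read from the data, passing the limit was not always enough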;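 note: 0% = enzyme with substrate and 100% = substrate without enzyme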
Target sequence (Q92905 whole entry, looked up, one chain of several): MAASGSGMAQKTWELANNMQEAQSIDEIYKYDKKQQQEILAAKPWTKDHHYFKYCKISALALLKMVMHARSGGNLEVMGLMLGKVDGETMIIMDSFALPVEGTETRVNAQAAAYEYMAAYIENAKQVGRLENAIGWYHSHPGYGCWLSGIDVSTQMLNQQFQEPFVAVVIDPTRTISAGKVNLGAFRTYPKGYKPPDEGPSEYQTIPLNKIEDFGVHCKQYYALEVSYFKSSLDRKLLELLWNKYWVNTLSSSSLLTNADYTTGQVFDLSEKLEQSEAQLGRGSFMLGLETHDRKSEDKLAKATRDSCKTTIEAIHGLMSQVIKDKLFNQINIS
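Material: human Csn5 produced in HEK293T cells; Input: enzyme 0.24 nM; Reagent: SCFSkp2-Nedd8OG substrate at 10 nM final; Dosing: 12.5 µM compound; Incubation: 90 min reaction at room temperature; Detection: fluorescence polarization of the substrate; Evaluation: % inhibition of substrate cleavage by Csn5; Control set: substrate-only high control, full reaction low control.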
LEDGF integ inh: blocks HIV-1 LEDGF/p75-dependent DNA integration; TR-FRET IN-LEDGF/p75 DNA integration, Eu/Cy5; inhibition, % at 3.7 µM; hit rate 0.64% among 370,000; AID 743269;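 active = inhibition above the screen-wide mean plus 3 SD, cut at about 13% in these data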;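 note: signal is the Cy5 over europium emission ratio at 671 and 618 nm; 0% = plate median of compound wells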
ATG4B inhibitor: inhibitors of human ATG4B cysteine protease. Q9Y4P1. ATG4B cleavage of LC3-PLA2, NBD-HPC fluorescence, 1 h. inhibition, % at 8.33 µM. hit rate 0.51% among 340,000; in the data active = inhibition above about 40%
Target sequence (Q9Y4P1 whole entry, looked up): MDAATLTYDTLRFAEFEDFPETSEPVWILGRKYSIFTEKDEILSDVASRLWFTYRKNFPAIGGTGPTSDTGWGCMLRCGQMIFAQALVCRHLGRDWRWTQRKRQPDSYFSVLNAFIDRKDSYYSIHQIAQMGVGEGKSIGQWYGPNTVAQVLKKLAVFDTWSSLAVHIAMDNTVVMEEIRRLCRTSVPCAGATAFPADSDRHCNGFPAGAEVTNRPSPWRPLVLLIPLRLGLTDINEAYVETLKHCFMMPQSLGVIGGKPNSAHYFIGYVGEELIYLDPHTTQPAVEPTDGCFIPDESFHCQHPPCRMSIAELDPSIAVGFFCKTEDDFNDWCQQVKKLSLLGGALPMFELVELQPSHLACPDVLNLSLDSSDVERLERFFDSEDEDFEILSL
MBD2 DNA inh: inhibitors of human MBD2 binding to methylated oligonucleotide | Q9UBB5 | TR-FRET | inhibition, % at 4.4 µM | hit rate 0.31% among 370,000 | AID 686964; in the data active = inhibition above about 13%
rCAG binder: r(CAG) repeat RNA binding; TO-PRO-1 dye displacement fluorescence; inhibition, % at 3 µM; hit rate 1.3% among 370,000; AID 651821;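 active = inhibition above the plate cutoff, the mean of all test compounds on that plate plus 3 SD, cut at about 35% in these data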;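 note: 0% = DMSO alone and 100% = 100 µM mitoxantrone as full dye displacement; higher means more dye released from RNA so lower well fluorescence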
ATG4B conf: confirmation of human ATG4B inhibitors | shares compounds with ATG4B inhibitor | ATG4B protease fluorescent substrate cleavage assay | inhibition, % at 8.33 µM | hit rate 92% among 320; in the data active = inhibition above about 39%
PLA2 counter: PLA2 (human) inhibition in ATG4B counter-screen | shares compounds with ATG4B inhibitor | purified PLA2, NBD-C6-HPC fluorescence, 45 min | inhibition, % at 8.33 µM | hit rate 66% among 1,600
rCAG binder conf: r(CAG) RNA repeat binding, confirmation. shares compounds with rCAG binder. TO-PRO-1 dye displacement fluorescence. inhibition, % at 3 µM. hit rate 70% among 4,300. AID 652065;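 active = inhibition above a per-plate cutoff, the mean inhibition of sample wells plus 3 SD, cut at about 35% in these data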;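 note: loss of TO-PRO-1 fluorescence as compound displaces dye from 1x1 AA loop RNA; 0% = DMSO only wells and 100% = 100 µM mitoxantrone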
DNA CAG counter: DNA CAG dye complex inhibition counter-screen | inhibition, % at 3 µM | AID 652068 | d(CAG) DNA oligo TO-PRO-1 dye displacement, fluorescence | shares compounds with rCAG binder | hit rate 94% among 4,300;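 active = inhibition above its plate's cutoff, the mean test-well inhibition plus 3 SD, cut at about 4.8% in these data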;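 note: 0% = DNA dye mix with DMSO and 100% = 100 µM mitoxantrone; hits displace the dye from DNA and so lower well fluorescence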
CSN deneddyl val: Csn5 (human) deneddylation inhibition, single-concentration validation | shares compounds with CSN inh | inhibition, % at 16.6 µM | hit rate 62% among 540 | Csn5 deneddylation of SCF-Nedd8OG, fluorescence polarization, 90 min;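 note: 0% = DMSO with enzyme and 100% = no enzyme wells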
MMP2 cntr CSN: MMP-2 (human) inhibition, counter-screen for CSN hits | inhibition, % at 16.6 µM | hit rate 33% among 540 | recombinant MMP-2, FRET substrate fluorescence, 60 min | shares compounds with CSN inh;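 active = corrected plate-normalized z-score of 5 or more, or -5 or less, or inhibition of 15% or more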;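 note: plate controls were DMSO wells with enzyme for no effect and buffer wells lacking MMP-2 for full effect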
Thrombin counter: blocks bovine thrombin in a CSN deneddylation counter-screen; shares compounds with CSN inh; bovine thrombin cleavage of Ub4-pepOG, fluorescence polarization; inhibition, % at 16.6 µM; hit rate 49% among 540; AID 720656;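 active = inhibition at or above a set limit, with a fluorescence interference ratio between 0.5 and a set maximum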
UHRF1 DNA bind: UHRF1 methyl-oligo binding inhibition as MBD2 counter-screen; shares compounds with MBD2 DNA inh; UHRF1 binding to methylated oligonucleotide, TR-FRET; inhibition, % at 4.4 µM; hit rate 25% among 1,000; in the data active = inhibition above about 21%;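 note: UHRF1 SRA domain binding a labeled hemimethylated CpG hairpin DNA; 0% = vehicle only and 100% = reference inhibitor with vehicle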
MBD2 DBD conf: MBD2-DBD methyl-DNA binding inhibition, TR-FRET confirmation. shares compounds with MBD2 DNA inh. inhibition, % at 4.4 µM. AID 720531. hit rate 26% among 1,000. TR-FRET MBD2-DBD binding to methylated oligonucleotide; in the data active = inhibition above about 14%
IN multimer act: counter-screen for LEDGF/p75 integration inhibitors: HIV-1 integrase multimerization activators | TR-FRET HIV-1 integrase multimerization, biochemical | shares compounds with LEDGF integ inh | activation, % at 7.7 µM | hit rate 17% among 2,000; in the data active = activation above about 8.9%
TRFRET interf: TR-FRET optical interference, LEDGF/p75 integration counter-screen. shares compounds with LEDGF integ inh. TR-FRET optical interference counterscreen, HIV-1 IN multimerization. inhibition, % at 7.7 µM. 2,000 tested, under 10 active;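 active = inhibition above the mean over all tested compounds plus 3 SD, which no compound reached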;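 note: 0% = integrase with antibodies and DMSO and 100% = antibodies without integrase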
LEDGF integ conf: confirmation of HIV-1 LEDGF/p75-dependent integration inhibitors; shares compounds with LEDGF integ inh; TR-FRET LEDGF/p75-dependent HIV-1 integration, biochemical; inhibition, % at 3.7 µM; hit rate 36% among 2,000; AID 1053136; in the data active = inhibition above about 14%
Starred values were filed as active, the others as inactive; . = no result shown. Shown are actives, neighbours in structure and some others; about 3.1% of the full set was active somewhere. Cut-off read from the data, not from the text of the source, unless noted: active = inhibition above about 50%; inactive = the rest.

SMILES	UHRF1 MBD2 ctr	CSN inh	LEDGF integ inh	ATG4B inhibitor	MBD2 DNA inh	rCAG binder	PLA2 counter	IN multimer act	TRFRET interf	LEDGF integ conf	others
Nc1ncnc2oc(-c3ccco3)c(-c3ccco3)c12	92*	36	86*	-8	81*	68*	.	.	.	.	rCAG binder conf=27;DNA CAG counter=16*;UHRF1 DNA bind=53*;MBD2 DBD conf=39*
COC1=CC(=O)c2c(ccc3ncnc(N)c23)C1=O	6	28	53*	62*	-6	1	-12	7	-26	73*	ATG4B conf=49*
CN1CCN(C2=C(Cl)C(=O)c3ccccc3C2=O)CC1	16	5	34*	73*	-1	11	-16	3	-12	73*	ATG4B conf=30
COc1cc(NS(=O)(=O)c2ccc(NC(=S)NC(=O)/C=C/c3ccco3)cc2)ncn1	45*	49*	23*	56*	7	57*	12	8	-27	37*	ATG4B conf=46*;rCAG binder conf=48*;DNA CAG counter=16*;CSN deneddyl val=61*;MMP2 cntr CSN=23*;Thrombin counter=22*
COc1cccc(-n2c(SCc3cc(=O)oc4cc(O)c(O)cc34)nc3ccccc3c2=O)c1	15	13	27*	99*	7	65*	100*	14*	-50	72*	rCAG binder conf=70*;DNA CAG counter=33*
Cn1cccc1/C=C1\CCC/C(=C\c2cccn2C)C1=O	0	0	19*	45*	-3	-52	59*	1	-6	-4
CCOC(=O)C(C)Sc1nc2c(c(-c3cccs3)c1C#N)CCC2 (stereo unspecified)	0	5	0	0	3	4	.	.	.	.
COC(=O)c1cc2c(c3c4cc(OC)ccc4n(S(=O)(=O)c4ccc(OC)cc4)c13)C(=O)N(Cc1ccccc1)C2	0	.	-3	.	0	17	.	.	.	.
C=CCSC1=N/C(=C\c2cc(OCC)c(OC(C)=O)c([N+](=O)[O-])c2)C(=O)S1	19	3	32*	89*	-2	41*	94*	1	-3	3	rCAG binder conf=61*;DNA CAG counter=20*
O=Cc1cc(N=Nc2ccccc2Cl)ccc1O	-3	-3	17*	56*	2	13	77*	-3	13	49*
COC(=O)C[C@@H]1CC[C@H]2[C@@H](COc3ccc(NC(=O)c4ccc(Cl)cc4)cc3C(=O)N2C)O1	2	.	-1	.	8	6	.	.	.	.
COC/C=C/C1=CC2=CC(=O)C(C)(OC(=O)c3cnc4ccccc4n3)C(=O)C2=CN1Cc1ccc(OC)cc1 (stereo unspecified)	-4	-4	12	-3	-4	21	.	.	.	.
Cc1c(/C=C(\CC(=O)O)c2nc3ccccc3s2)cc(C#N)n1C	-5	-4	-1	4	-6	10	.	.	.	.
CN[C@H]1C[C@H]2c3[nH]c4cccc(-c5ccccc5)c4c3CCN2C[C@H]1[C@H](C)O	-3	.	4	.	-1	11	.	.	.	.
CSCCCNC(=O)c1oc(=O)c2ccccc2c1-c1ccc(C)cc1	-1	.	0	.	-4	-2	.	.	.	.
Cc1ccccc1CN1CCCCC(NC(=O)c2ccc(N(C)C)cc2)C1=O (stereo unspecified)	-3	.	1	.	-2	0	.	.	.	.
COc1ccc(N2C(=O)CC(N(Cc3ccco3)C(=O)CCC(=O)O)C2=O)cc1 (stereo unspecified)	-2	6	-3	4	-4	2	.	.	.	.
CCCCCCCCNS(=O)(=O)CC1NCc2cc(F)ccc21 (stereo unspecified)	-7	.	0	.	2	6	.	.	.	.
C[C@H](O)[C@@H]1C(=O)N2CCc3c([nH]c4c(-c5ccccc5)cccc34)[C@@H]2C[C@@H]1N(C)C(=O)c1ccccc1F	-11	.	-5	.	5	7	.	.	.	.
O=C1c2cccc(Cl)c2C(=O)c2c1cccc2N1CCCC1	14	-5	32*	48*	-3	3	63*	1	-6	-9
COc1ccc(NS(=O)(=O)c2ccc3c(c2)[C@H]2C=CC[C@H]2[C@@H](c2ccc(C(=O)O)cc2)N3)cc1	20	30	52*	78*	5	96*	48	26*	-94	58*	ATG4B conf=31;rCAG binder conf=92*;DNA CAG counter=67*
Cc1ccccc1CN1CCCCC(NC(=O)c2ccc(F)c(F)c2)C1=O (stereo unspecified)	-2	.	0	.	1	0	.	.	.	.
O=C(O)c1cc(O)c2c(c1)[C@H]([C@H]1c3cc(C(=O)O)cc(O)c3C(=O)c3c(O[C@@H]4O[C@H](CO)[C@@H](O)[C@H](O)[C@H]4O)cccc31)c1cccc(OC3O[C@H](CO)[C@@H](O)[C@H](O)[C@H]3O)c1C2=O (stereo partly specified)	73*	-1	82*	95*	33*	100*	-12	74*	-261	80*	rCAG binder conf=99*;DNA CAG counter=90*;UHRF1 DNA bind=90*;MBD2 DBD conf=94*
Cc1ccsc1/C=C/C1=Cc2c(sc(NC(=O)CSc3n[nH]c(N)n3)c2C#N)C(C)(C)C1	8	32	18*	66*	-6	55*	52*	0	1	39*	rCAG binder conf=53*;DNA CAG counter=26*

Source: PubChem
